One data set concerns MDCK. In words: Cytotoxicity against MDCK cells assessed as effect on cell viability at 50 uM measured after 36 hrs by CellTiter-Glo assay. The following applies: dog. The data set is classed as cell-based, Canis lupus familiaris. A digest of the protocol: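 MDCK cells (1 × 10⁴ per well) left to adhere 24 h at 37 °C, 5% CO₂. Medium then replaced with fresh medium containing compound at 50 μM, in triplicate. Controls received medium with 1% DMSO. Plates incubated 36 h at 37 °C, 5% CO₂, then viability read by CellTiter-Glo luminescence.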
In general terms: Cellular ATP, detected with luciferase, serves as a proxy for viable cell number.

For another data set, the system named is Influenza A virus. In words: Antiviral activity against Influenza A virus (A/WSN/33(H1N1)) infected in MDCK cells assessed as reduction in virus-induced cytopathic effect at 50 uM after 40 hrs by CellTiter-Glo assay. The format is functional, organism-based. The following applies: A/WSN/1933(H1N1). The method, boiled down: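 MDCK cells seeded, grown overnight, then infected with A/WSN/33 (H1N1) at MOI 0.1 in DMEM with 1% FBS, 2 μg/mL TPCK-treated trypsin and test compound (final DMSO 1%). Compounds screened at a single 50 μM concentration. Incubation 40 h, then viability read by CellTiter-Glo luminescence. Oseltamivir positive control, DMSO negative control. Virus stock titres determined in MDCK cells by Reed and Muench.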
On the technique in general: Cytopathic effects are the visible damage that an infection or toxin causes in cultured cells.

Data set [1] can be described thus: Lipophilicity, log P of the compound. The format is physicochemical. To be noted: octanol/water. The method, boiled down:
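Calculated value (AlogP, Ghose and Crippen octanol–water partition coefficient at 25 °C), computed in silico rather than measured.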

A short description of data set [2]: Solubility of the compound in water. The data set is classed as physicochemical. To be noted: buffer.
For another data set, the system named is Human gammaherpesvirus 4. In words: Antiviral activity against EBV infected in human Raji cells assessed as reduction in viral genome copy numbers by qRT-PCR analysis. The following applies: human gammaherpesvirus 4, Raji. The data set is classed as functional, organism-based. On the technique in general: Real-time PCR tracks product formation cycle by cycle.

Data set [3] relates to Human alphaherpesvirus 1. In words: Antiviral activity against […] Herpes simplex virus 1 B2006 infected in African green monkey Vero cells assessed as reduction in viral titer after 72 hrs by crystal violet staining based assay. The format is functional, organism-based. The following applies: Human alphaherpesvirus 1, B2006, Vero.
For data set [4], the system named is Human alphaherpesvirus 1. In words: Antiviral activity against […] Herpes simplex virus 1 KOS infected in African green monkey Vero cells assessed as reduction in viral titer after 72 hrs by crystal violet staining based assay. The format is functional, organism-based. The following applies: Human alphaherpesvirus 1, strain KOS.

Converted amounts (≈) assume the structure as drawn. The source made the active and inactive calls. The calls are words filed in the database; no cut-off is given here.

As a reminder, the logP is a log measure of how a compound divides between an organic and an aqueous phase. A word on the solubility: it is the dissolved amount per volume that the medium holds. The EC50 is the midpoint of the concentration-response curve.

Consider `CC(=O)OC[C@H]1O[C@@H]2O[C@H]3[C@H](OC(C)=O)[C@@H](OC(C)=O)[C@@H](O[C@H]4[C@H](OC(C)=O)[C@@H](OC(C)=O)[C@@H](O[C@H]5[C@H](OC(C)=O)[C@@H](OC(C)=O)[C@@H](O[C@H]6[C@H](OC(C)=O)[C@@H](OC(C)=O)[C@@H](O[C@H]7[C@H](OC(C)=O)[C@@H](OC(C)=O)[C@@H](O[C@H]8[C@H](OC(C)=O)[C@@H](OC(C)=O)[C@@H](O[C@H]1[C@H](OC(C)=O)[C@H]2OC(C)=O)O[C@@H]8COC(C)=O)O[C@@H]7COC(C)=O)O[C@@H]6COC(C)=O)O[C@@H]5Cn1cc(COCCOCCOCCOCCNC(=O)[C@@]2(C)CC[C@]5(C)CC[C@]6(C)C(=CC(=O)[C@@H]7[C@@]8(C)CC[C@H](O)C(C)(C)[C@@H]8CC[C@]76C)[C@@H]5C2)nn1)O[C@@H]4COC(C)=O)O[C@@H]3COC(C)=O`, for which the Activity entry in the data set with MDCK was “Non-Toxic”. Besides, the result in the data set with Influenza A virus was Active.

Regarding `CC1(C)[C@@H](OCc2cn(C[C@H]3O[C@@H]4O[C@H]5[C@H](O)[C@@H](O)[C@@H](O[C@H]6[C@H](O)[C@@H](O)[C@@H](O[C@H]7[C@H](O)[C@@H](O)[C@@H](O[C@H]8[C@H](O)[C@@H](O)[C@@H](O[C@H]9[C@H](O)[C@@H](O)[C@@H](O[C@H]%10[C@H](O)[C@@H](O)[C@@H](O[C@H]3[C@H](O)[C@H]4O)O[C@@H]%10CO)O[C@@H]9CO)O[C@@H]8CO)O[C@@H]7CO)O[C@@H]6CO)O[C@@H]5CO)nn2)CC[C@]2(C)[C@H]3C(=O)C=C4[C@@H]5C[C@@](C)(C(=O)O)CC[C@]5(C)CC[C@@]4(C)[C@]3(C)CC[C@@H]12`, the Activity entry in the data set on MDCK is “Non-Toxic”. The outcome in the data set on Influenza A virus was Active.

Consider `CC(=O)OC[C@H]1O[C@@H]2O[C@H]3[C@H](OC(C)=O)[C@@H](OC(C)=O)[C@@H](O[C@H]4[C@H](OC(C)=O)[C@@H](OC(C)=O)[C@@H](O[C@H]5[C@H](OC(C)=O)[C@@H](OC(C)=O)[C@@H](O[C@H]6[C@H](OC(C)=O)[C@@H](OC(C)=O)[C@@H](O[C@H]7[C@H](OC(C)=O)[C@@H](OC(C)=O)[C@@H](O[C@H]8[C@H](OC(C)=O)[C@@H](OC(C)=O)[C@@H](O[C@H]1[C@H](OC(C)=O)[C@H]2OC(C)=O)O[C@@H]8COC(C)=O)O[C@@H]7COC(C)=O)O[C@@H]6COC(C)=O)O[C@@H]5Cn1cc(COCCOCCNC(=O)[C@@]2(C)CC[C@]5(C)CC[C@]6(C)C(=CC(=O)[C@@H]7[C@@]8(C)CC[C@H](O)C(C)(C)[C@@H]8CC[C@]76C)[C@@H]5C2)nn1)O[C@@H]4COC(C)=O)O[C@@H]3COC(C)=O`, for which the Activity entry in the data set on MDCK is reported as “Non-Toxic”. Also, the outcome with Influenza A virus was Active.

`CC1(C)[C@@H](O)CC[C@]2(C)[C@H]3C(=O)C=C4[C@@H]5C[C@@](C)(C(=O)NCCOCCOCCOCCOCc6cn(C[C@H]7O[C@@H]8O[C@H]9[C@H](O)[C@@H](O)[C@@H](O[C@H]%10[C@H](O)[C@@H](O)[C@@H](O[C@H]%11[C@H](O)[C@@H](O)[C@@H](O[C@H]%12[C@H](O)[C@@H](O)[C@@H](O[C@H]%13[C@H](O)[C@@H](O)[C@@H](O[C@H]%14[C@H](O)[C@@H](O)[C@@H](O[C@H]7[C@H](O)[C@H]8O)O[C@@H]%14CO)O[C@@H]%13CO)O[C@@H]%12CO)O[C@@H]%11CO)O[C@@H]%10CO)O[C@@H]9CO)nn6)CC[C@]5(C)CC[C@@]4(C)[C@]3(C)CC[C@@H]12`: in the data set on MDCK, the Activity result is “Non-Toxic”. For the same molecule, the result in the data set on Influenza A virus was Active.

As to `CC1(C)[C@@H](O)CC[C@]2(C)[C@H]3C(=O)C=C4[C@@H]5C[C@@](C)(C(=O)O)CC[C@]5(C)CC[C@@]4(C)[C@]3(C)CC[C@@H]12` [ENOXOLONE], in data set [1], the logP turned out to be 6.75. Further, in data set [2], the solubility was 10.6 µg/mL (≈ 22.5 µM). In the data set with Human gammaherpesvirus 4, the EC50 worked out at 4 µM.

`CC1(C)[C@@H](O[C@H]2O[C@H](C(=O)O)[C@@H](O)[C@H](O)[C@H]2O[C@@H]2O[C@H](C(=O)O)[C@@H](O)[C@H](O)[C@H]2O)CC[C@]2(C)[C@H]3C(=O)C=C4[C@@H]5C[C@@](C)(C(=O)O)CC[C@]5(C)CC[C@@]4(C)[C@]3(C)CC[C@@H]12` [GLYCYRRHIZIN]: the EC50 with Human gammaherpesvirus 4 is 30 µM.

As to `CC1(C)[C@@H](O)CC[C@]2(C)[C@H]3C(=O)C=C4[C@@H]5C[C@@](C)(C(=O)NCCOCc6cn(C[C@H]7O[C@@H]8O[C@H]9[C@H](O)[C@@H](O)[C@@H](O[C@H]%10[C@H](O)[C@@H](O)[C@@H](O[C@H]%11[C@H](O)[C@@H](O)[C@@H](O[C@H]%12[C@H](O)[C@@H](O)[C@@H](O[C@H]%13[C@H](O)[C@@H](O)[C@@H](O[C@H]%14[C@H](O)[C@@H](O)[C@@H](O[C@H]7[C@H](O)[C@H]8O)O[C@@H]%14CO)O[C@@H]%13CO)O[C@@H]%12CO)O[C@@H]%11CO)O[C@@H]%10CO)O[C@@H]9CO)nn6)CC[C@]5(C)CC[C@@]4(C)[C@]3(C)CC[C@@H]12`, the Activity result in the data set on MDCK was “Non-Toxic”. Moreover, the result with Influenza A virus was Active.

On to `CC(O)CNC(=O)[C@@]1(C)CC[C@]2(C)CC[C@]3(C)C(=CC(=O)[C@@H]4[C@@]5(C)CC[C@H](O)C(C)(C)[C@@H]5CC[C@]43C)[C@@H]2C1` (stereo not given in full), for which the EC50 in the data set on Human alphaherpesvirus 1 [3] and with Human alphaherpesvirus 1 [4] was 4.95 µM throughout.

On to `CC(=O)OC[C@H]1O[C@@H]2O[C@H]3[C@H](OC(C)=O)[C@@H](OC(C)=O)[C@@H](O[C@H]4[C@H](OC(C)=O)[C@@H](OC(C)=O)[C@@H](O[C@H]5[C@H](OC(C)=O)[C@@H](OC(C)=O)[C@@H](O[C@H]6[C@H](OC(C)=O)[C@@H](OC(C)=O)[C@@H](O[C@H]7[C@H](OC(C)=O)[C@@H](OC(C)=O)[C@@H](O[C@H]8[C@H](OC(C)=O)[C@@H](OC(C)=O)[C@@H](O[C@H]1[C@H](OC(C)=O)[C@H]2OC(C)=O)O[C@@H]8COC(C)=O)O[C@@H]7COC(C)=O)O[C@@H]6COC(C)=O)O[C@@H]5Cn1cc(CNC(=O)[C@@]2(C)CC[C@]5(C)CC[C@]6(C)C(=CC(=O)[C@@H]7[C@@]8(C)CC[C@H](O)C(C)(C)[C@@H]8CC[C@]76C)[C@@H]5C2)nn1)O[C@@H]4COC(C)=O)O[C@@H]3COC(C)=O`, for which the Activity result with MDCK was “Non-Toxic”. Moreover, the outcome in the data set on Influenza A virus was Active.

As to `CC(=O)OC[C@H]1O[C@@H]2O[C@H]3[C@H](OC(C)=O)[C@@H](OC(C)=O)[C@@H](O[C@H]4[C@H](OC(C)=O)[C@@H](OC(C)=O)[C@@H](O[C@H]5[C@H](OC(C)=O)[C@@H](OC(C)=O)[C@@H](O[C@H]6[C@H](OC(C)=O)[C@@H](OC(C)=O)[C@@H](O[C@H]7[C@H](OC(C)=O)[C@@H](OC(C)=O)[C@@H](O[C@H]8[C@H](OC(C)=O)[C@@H](OC(C)=O)[C@@H](O[C@H]1[C@H](OC(C)=O)[C@H]2OC(C)=O)O[C@@H]8COC(C)=O)O[C@@H]7COC(C)=O)O[C@@H]6COC(C)=O)O[C@@H]5Cn1cc(COCCOCCOCCOCCOCCOCCNC(=O)[C@@]2(C)CC[C@]5(C)CC[C@]6(C)C(=CC(=O)[C@@H]7[C@@]8(C)CC[C@H](O)C(C)(C)[C@@H]8CC[C@]76C)[C@@H]5C2)nn1)O[C@@H]4COC(C)=O)O[C@@H]3COC(C)=O`, the Activity entry with MDCK is “Non-Toxic”. For the same molecule, the outcome in the data set on Influenza A virus was Active.

The values above are taken from ChEMBL document CHEMBL4400530, “Synthesis and structure-activity relationship studies of water-soluble β-cyclodextrin-glycyrrhetinic acid conjugates as potential anti-influenza virus agents” (Eur J Med Chem, 2019).
